The text below walks through data of ChEMBL document CHEMBL3526127, “Absorption, elimination, and metabolism of CS-1036, a novel α-amylase inhibitor in rats and monkeys, and the relationship between gastrointestinal distribution and suppression of glucose absorption” (Drug Metab Dispos, 2013).

The subject of series [1] is Rattus norvegicus. As to the kind of experiment: Total drug excretion in F344 rat at 1 mg/kg, po administered as single dose after 0 to 168 hrs by scintillation counting method. It is filed as ADME, organism-based. Details: dose 1 mg/kg, route oral. To be noted: in vivo. In outline: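 Fasted F344 rats (n = 4) received [14C]-labelled drug at 1 mg/kg (41.9 µCi/kg), iv via tail vein or oral. They were housed in metabolic cages. Urine and feces were collected to 168 h, and expired CO2 was trapped in 2-aminoethanol/2-methoxyethanol to 48 h. Radioactivity was counted by liquid scintillation, feces after homogenization. Results are % of dose.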

Series [2] can be described thus: Drug metabolism in human kidney S9 fractions at 0.42 uCi/ml assessed as metabolite formation in presence of NADPH after 1 hr at 37 degC by LC-MS/MS method. The class given is ADME, tissue-based. Conditions: s9, 1 h.
A short description of series [3]: Drug excretion in F344 rat urine at 1 mg/kg, po administered as single dose after 24 hrs by scintillation counting method. The class given is ADME, organism-based. Details: dose 1 mg/kg, route oral. To be noted: in vivo. In outline:
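[14C]-labelled drug (1 mg/kg, 42.2 µCi/kg) was given orally to fasted F344 rats (164–168 g, n = 3). Urine and feces were collected to 24 h; feces were homogenized in 9 volumes of water, combusted and counted. Parent fraction came from the excreted radioactivity times the radio-HPLC (HILIC) peak-area ratio; mean ± S.D.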

The nature of series [4]: Drug excretion in cynomolgus monkey urine at 3 mg/kg, iv administered as single dose after 0 to 336 hrs by scintillation counting method. The class given is ADME, organism-based, Macaca fascicularis. On the set-up: dose 3 mg/kg, route intravenous. To be noted: in vivo.
For series [5], the system named is Ileum. As to the kind of experiment: Drug distribution in F344 rat ileum at 1 mg/kg, po administered as single dose after 1 hr by scintillation counting method. The class given is ADME, organism-based. On the set-up: dose 1 mg/kg, route oral. To be noted: in vivo. The procedure, abridged: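 [14C]-labelled drug (1 mg/kg, 42.4 µCi/kg) was given orally to fasted F344 rats (148–168 g, n = 3). Contents of stomach, duodenum+jejunum, ileum and cecum were washed out with water at 0.5–8 h, homogenized, solubilized and counted by liquid scintillation. Results are % of dose, mean ± S.D.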

Series [6] in a line: Drug metabolism in po dosed F344 rat urine assessed as 1,4-dideoxy-1,4-imino-D-arabinitol formation by LC-MS/MS method. To be noted: in vivo. It is filed as ADME, organism-based.
Series [7] can be described thus: Drug excretion in cynomolgus monkey feces at 3 mg/kg, po administered as single dose after 48 hrs by scintillation counting method. To be noted: in vivo.
Series [8] is described as follows: Tmax in cynomolgus monkey at 3 mg/kg, po administered as single dose by LC-MS/MS method. It is filed as ADME, organism-based, Macaca fascicularis. On the set-up: dose 3 mg/kg, route oral. To be noted: in vivo. The procedure, abridged: (§1)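 Male F344 rats (146–185 g) and male cynomolgus monkeys (3.48–4.29 kg), n = 4 each, fasted overnight, received single iv or oral doses of 0.3, 1.0, 3.0 or 10.0 mg/kg. Monkeys had 2-week washouts between doses. Plasma was sampled to 48 h and assayed by LC-MS/MS with deuterated internal standard. Noncompartmental analysis: tmax observed; t1/2 by regression on ≥3 terminal log points; Vss = dose·AUMC/(AUC0–inf)²; Foral = oral/iv AUC0–inf at the same dose.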

Series [9] in a line: Volume of distribution at steady state in cynomolgus monkey at 1 mg/kg, iv administered as single dose by LC-MS/MS method. It is filed as ADME, organism-based, Macaca fascicularis. On the set-up: dose 1 mg/kg, route intravenous. Conditions: in vivo, read-out: Vdss. In outline: as §1
A short description of series [10]: Half life in cynomolgus monkey at 10 mg/kg, iv administered as single dose by LC-MS/MS method. On the set-up: dose 10 mg/kg, route intravenous. The class given is ADME, organism-based, Macaca fascicularis. To be noted: in vivo. In outline: as §1
The nature of series [11]: AUC (0 to infinity) in F344 rat at 1 mg/kg, iv administered as single dose by LC-MS/MS method. The class given is ADME, organism-based. Details: time infinity, dose 1 mg/kg, route intravenous. To be noted: plasma. In outline:
(§2)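 Fasted male F344 rats (146–185 g) or male cynomolgus monkeys (3.48–4.29 kg), n = 4 per dose, given single iv or oral dose of 0.3, 1.0, 3.0 or 10.0 mg/kg; monkeys dosed with 2-week washouts. Blood sampled to 48 h; plasma stored frozen. LC-MS/MS with deuterated internal standard. Noncompartmental analysis: AUClast by trapezoidal rule; AUC0–inf = AUClast + Ctz/terminal rate constant; mean ± S.D.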

Series [12] in a line: AUClast in cynomolgus monkey at 10 mg/kg, iv administered as single dose by LC-MS/MS method. The class given is ADME, organism-based, Macaca fascicularis. Conditions: plasma. Details: time 0 - last, dose 10 mg/kg, route intravenous. In outline: as §2
Series [13] is described as follows: Clearance in F344 rat at 3 mg/kg, iv administered as single dose by LC-MS/MS method. The class given is ADME, organism-based. On the set-up: dose 3 mg/kg, route intravenous. To be noted: in vivo. The procedure, abridged:
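Fasted male F344 rats (146–185 g) and male cynomolgus monkeys (3.48–4.29 kg), n = 4 each, received a single iv dose; monkeys had 2-week washouts between doses. Blood was sampled up to 48 h and plasma stored at […]. Plasma parent was quantified by LC-MS/MS with a deuterated internal standard. CL = dose/AUC0–inf by noncompartmental analysis; mean ± S.D.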

The structures appear in SMILES notation.

In the case of `C[C@H]1O[C@@H](O[C@H]2[C@H](O)[C@@H](O)[C@@H](O[14C@H]3[14C@H](O)[14CH2]N[14C@@H]3[14CH2]O)O[C@@H]2CO)[C@H](O)[C@@H](O)[C@@H]1O`, the Drug excretion came out at 97.94% in series [1], 1.4% in series [3], 81.13% in [4] and 48.7% in series [7]. The results for the Drug metabolism result in [2] and in series [6] were “metabolite_not_detected” and “metabolite_detected”, respectively. In series [5], this compound registered a Drug uptake of 67.7%.

Usually Tmax stands for the time at which the peak concentration occurs. As usually defined, the half-life is the time needed for the level to fall by half in the phase considered. The term AUC(0-inf) denotes the area under the concentration-time curve extrapolated to infinity. In general, AUC(0-t) refers to the area under the concentration-time curve up to a stated or last time point. Broadly, the clearance is the volume of plasma or blood freed of the substance per unit of time. Regarding `C[C@H]1O[C@@H](O[C@H]2[C@H](O)[C@@H](O)[C@@H](O[C@H]3[C@H](O)CN[C@@H]3CO)O[C@@H]2CO)[C@H](O)[C@@H](O)[C@@H]1O`, in series [8], the Tmax was determined as 1.75 h. For the same compound, in series [9], the Vd turned out to be 0.271 L/kg. The same compound had a half-life in series [10] of 30 h. The same compound gave an AUC(0-inf) in series [11] of 4930 ng·h/mL. This compound also yielded an AUC(0-t) in series [12] of 74300 ng·h/mL. Further, in series [13], the clearance was 2.67 mL/min/kg.
